The record followed here is ChEMBL document CHEMBL3779787, “Amorfrutin C Induces Apoptosis and Inhibits Proliferation in Colon Cancer Cells through Targeting Mitochondria” (J Nat Prod, 2016).

The subject of data set [1] is HT-29. Description: Induction of apoptosis in human HT-29 cells at 30 uM after 24 hrs by annexin V-FLUOS/propidium iodide staining-based flow cytometry in presence of PPAR siRNA. Format: functional, cell-based. The procedure, abridged:
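HT-29 transfected with PPARα/β/δ/γ siRNA pool (10 nM each) or 30 nM nonspecific siRNA, seeded 150 000 cells/well. After 48 h, 30 μM compound added for a further 24 h. Phosphatidylserine externalization by annexin V flow cytometry; means ± SEM, n = 6.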
For orientation: A flow cytometer gives signals particle by particle.

Data set [2] deals with HT-29. As to the kind of experiment: Induction of apoptosis in human HT-29 cells at 30 uM after 24 hrs by annexin V-FLUOS/propidium iodide staining-based flow cytometry in presence of alpha-tocopherol. Format: functional, cell-based. The procedure, abridged:
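HT-29 cells co-incubated 24 h with 30 μM compound and antioxidant: glutathione 2.5 mM, α-tocopherol 50 μM, or ascorbic acid 500 μM. Phosphatidylserine externalization measured by annexin V-FLUOS/propidium iodide staining and flow cytometry. Means ± SEM, n = 3.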

Data set [3] relates to HT-29. As to the kind of experiment: Increase in extracellular acidification rate in human HT-29 cells at 2 uM measured for 20 to 150 mins by time-resolved fluorescence assay relative to control. The format is functional. The procedure, abridged: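 HT-29 cells seeded 80 000/well, incubated overnight at 37 °C without CO2. Washed and loaded with pH-sensitive time-resolved fluorescence probe in low-buffering medium (1 mM PBS pH 7.4, 20 mM glucose, salts), 10 min at 37 °C, then compound added, wells unsealed. Read 200 min at 37 °C; lifetime converted to pH, rate taken 20–150 min as H+ change/min; n = 8.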

Data set [4] deals with HT-29. Description: Induction of cell cycle arrest in human HT-29 cells assessed as accumulation at S phase at 10 uM by flow cytometry (reference value: 11%). Format: functional.
Data set [5] has as its system HT-29. As to the kind of experiment: Induction of apoptosis in human HT-29 cells assessed as increase in caspase 3/7 activity at 30 uM after 2 hrs by luminescent assay relative to control. Format: functional. The procedure, abridged:
(§1)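 HT-29 cells exposed to compound 2 h; effector/initiator caspase enzymatic activity measured by luminescent assays, normalized to control treatment; means ± SEM, n = 4.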

The nature of data set [6]: Dissociation constant, pKa of the compound by UV metric method. Format: physicochemical. Put shortly: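 UV-metric titration with 0.15 M KCl at 25 °C: pH 12.0–2.0 at 32–26 μM in methanol/water cosolvent, and pH 12.5–8.9 at 30–21 μM in water.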
For data set [7], the system named is HT-29. As to the kind of experiment: Antiproliferative activity against human HT-29 cells assessed as cellular DNA content after 72 hrs by CyQUANT NF fluorescence assay in presence of irinotecan. The format is functional, cell-based. Put shortly: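 HT-29 exposed 72 h to concentration series of mixtures at ratios 7:0 through 0:7 with the partner drug. Relative cell number from DNA-content fluorescence. IC70 = concentration giving 70% inhibition of total cells (means ± SD, n = 4); isobolograms by Loewe additivity, CI(M) = IC70(Mx)/IC70(x) + IC70(My)/IC70(y).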

Data set [8] has as its system HT-29. Description: Induction of ROS generation in human HT-29 cells at 30 uM by CM-H2DCFDA staining-based fluorescence assay in presence of alpha-tocopherol. The format is functional, cell-based. Put shortly:
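HT-29 (15 000 cells/well) loaded with 50 μM CM-H2DCFDA in PBS for 30 min at 37 °C, washed, then 60 min in phenol red-free DMEM/F-12. 30 μM compound added alone or with NAC 1 mM, GSH 2.5 mM, D3T 25 μM, α-tocopherol 50 μM or ascorbic acid 500 μM. Fluorescence 485/530 nm read kinetically at 37 °C for 22 h; area under curve; means ± SEM, n = 7.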

The test system of data set [9] is HT-29. As to the kind of experiment: Induction of apoptosis in human HT-29 cells assessed as increase in caspase 8 activity at 30 uM after 2 hrs by luminescent assay relative to control. Format: functional. Put shortly: as §1

Calls of active or inactive are those of the source. No cut-off for these calls is given here.

For the compound `COc1c(CC=C(C)C)c(O)c(C(=O)O)c(CCc2ccccc2)c1CC=C(C)C`, the outcome in [1], in data set [2] and in data set [7] was Active. Also, the “fold change (FC)” value came out at 3 in data set [3], 2 in data set [5] and 3 in [9]. Besides, the Activity in data set [4] was 2%. Moreover, in data set [6], the pKa (as a rule, the pH at which an ionisable group is half protonated) was determined as 3.5. In addition, in [8], the result was inactive.
